# Test: Toxicity liver stage against HepG2, at 10uM
# Type: cell-based
# Design: test concentration 10 uM, cell line HepG2-A16-CD81EGFP
# Settings: human, HepG2-A16-CD81EGFP cells; read-out: INHIBITION
# Outline: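 Uninfected HepG2-A16-CD81EGFP cells, 3 × 10^3 per well, 1536-well, plated on prespotted compound at 10 μM final, parasite-free screening media added to match infected plates; puromycin 10 μM positive, DMSO 0.5% negative; run in parallel with 48 h PbLuc assay at 37 °C, 5% CO2; viability by CellTiter-Glo luminescence, normalized to controls.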
smiles,measurement,value
O=C(CCNC(=O)C1CCCC1)NCc1ccccc1Cn1ccnc1,cytotoxicity at 10 µM,-2.74%
CC1(C)Cc2ccccc2-c2nc(NCCO)[nH]c(=O)c21,cytotoxicity at 10 µM,-5.46%
Cc1ccccc1C1(C(=O)NCCN2CCOCC2)CCOCC1,cytotoxicity at 10 µM,-3.07%
Cc1n[nH]c(C)c1C1CCCN1C(=O)c1coc(Br)c1 (configuration not stated),cytotoxicity at 10 µM,4.23%
CNC(=O)c1cc2c(nc1N(C)C)CCN(S(=O)(=O)CC(C)C)CC2,cytotoxicity at 10 µM,-3.85%
CCC(C)N(Cc1ccncc1)C(=O)CCSC (configuration not stated),cytotoxicity at 10 µM,-0.146%
C[C@@H]1C[C@H]2CN(C(=O)c3cccc4c3OCCO4)C[C@H]2O1,cytotoxicity at 10 µM,-0.726%
Cc1ccc(OCC(=O)NC2(C#N)CCSCC2)cc1C,cytotoxicity at 10 µM,5.7%
COc1ccc(CNC(=O)N(C)CC(C)(C)O)cc1OC,cytotoxicity at 10 µM,6.89%
CSCC1CCN(C(=O)Cn2ncc(N3CCCCC3)cc2=O)CC1,cytotoxicity at 10 µM,-3.95%
CSc1ccc(CNC(=O)Cc2c(C)n[nH]c2C)cc1,cytotoxicity at 10 µM,4.16%
NCCC1CN(c2nc(-c3ccccc3)nc3c2CCNC3)CCO1 (configuration not stated),cytotoxicity at 10 µM,-9.26%
CSc1ccccc1NC(=O)c1ccc(N2CCOCC2)nn1,cytotoxicity at 10 µM,0.951%
Cn1cc(CCC(=O)N2CCCN(c3ncccc3C#N)CC2)cn1,cytotoxicity at 10 µM,2.88%
O=C(c1ccco1)N1CCN2C[C@H](Oc3cncnc3)C[C@H]2C1,cytotoxicity at 10 µM,-2.97%
CN(C)C(=O)CCC(=O)N1CCC2(CC1)COC2,cytotoxicity at 10 µM,2.05%
Cc1c(C(=O)N2CCC2(C)C)nnn1-c1cccc2cccnc12,cytotoxicity at 10 µM,4.13%
CCCNc1cc(C(=O)N2CCOCC2)nc(C)n1,cytotoxicity at 10 µM,10.8%
CC(OCC1CC1)C(=O)NCc1cccc(CN2CCCC2=O)c1 (configuration not stated),cytotoxicity at 10 µM,3.05%
COc1ccc(NC(=O)Cn2nc(C)c(C)cc2=O)cc1OC,cytotoxicity at 10 µM,-20.4%
O=C(CC1CC1)NCc1cn2c(n1)CN(C(=O)C1CCOCC1)CC2,cytotoxicity at 10 µM,-73.2%
O=C1CC2(CCN(Cc3ccoc3)CC2)CN1Cc1cc(F)cc(F)c1,cytotoxicity at 10 µM,12.2%
C[C@@H]1CN(C(=O)Cc2ccsc2)C[C@]12CCN(CCN(C)C)C2=O,cytotoxicity at 10 µM,-1.1%
COC(C(=O)N1CCN(c2cccc(Cl)c2)C(=O)C1)c1ccccc1 (configuration not stated),cytotoxicity at 10 µM,-9.09%
Cc1c(C(=O)NCC(F)(F)F)nnn1-c1ccccc1Cl,cytotoxicity at 10 µM,2.37%
CCOc1cc(NC(=O)N2CCC3(CCOCC3)C2)ccc1C,cytotoxicity at 10 µM,2.89%
CSc1ccc(CNC(c2ccccc2)c2nccn2C)cc1 (configuration not stated),cytotoxicity at 10 µM,2.39%
CCCC1CN(CC(C)C)C(=O)c2cccnc2O1 (configuration not stated),cytotoxicity at 10 µM,3.04%
CC(C)(C)n1cc(C(=O)N2CCN(Cc3ccsc3)CC2)cn1,cytotoxicity at 10 µM,-5.79%
CN(Cc1ccc(Cl)c(F)c1)C(=O)c1ccncc1F,cytotoxicity at 10 µM,3.31%
Cc1ccc(-c2noc(C(C)NS(C)(=O)=O)n2)cc1 (configuration not stated),cytotoxicity at 10 µM,-9.24%
COc1cc(F)ccc1-c1ncccc1NC(=O)C(C)C,cytotoxicity at 10 µM,1.23%
CC(C)c1[nH]c2ncccc2c1CN1CCOCC1,cytotoxicity at 10 µM,0.752%
CC(=O)N1CCO[C@@H]2CN(Cc3ccccc3F)C[C@@H]2C1,cytotoxicity at 10 µM,-108%
O=C(Cc1ccc(F)cc1)NCCNCc1cccc(O)c1,cytotoxicity at 10 µM,-10.4%
Cc1nn(C)c(Cl)c1C1CCCN1Cc1cn2ccsc2n1 (configuration not stated),cytotoxicity at 10 µM,-44.5%
CC(C)c1cc(C(=O)N2CCOC3(CCCC3)C2)no1,cytotoxicity at 10 µM,-6.2%
OCCC1CN(C2CCC2)CCN1C1CCCC1 (configuration not stated),cytotoxicity at 10 µM,-18.5%
COCCN(C/C=C/c1ccccc1)Cc1[nH]cnc1C,cytotoxicity at 10 µM,10.3%
NS(=O)(=O)c1ccc(NC(=O)CSc2ccc3c(c2)CCC3)cc1,cytotoxicity at 10 µM,-9.06%
Cc1ccc(-c2nnc(SCC(=O)O)n2-c2ccc(C)cc2)cc1,cytotoxicity at 10 µM,-3.53%
CN1CCC(N(C)C[C@H]2CC[C@@H](Cc3ccc4c(cnn4C)c3)O2)CC1,cytotoxicity at 10 µM,5.03%
O=C(NCCc1c[nH]cn1)C1CCCN(Cc2ccco2)C1 (configuration not stated),cytotoxicity at 10 µM,-0.123%
COC(C)(C)CNC(=O)N1CCC(n2ccc(C(F)(F)F)n2)CC1,cytotoxicity at 10 µM,-2.41%
O=C(c1ccc(N2CCCCCC2)nn1)N1CCc2ccccc21,cytotoxicity at 10 µM,-8.04%
COCCN(CCOC)C(=O)c1sc(C)nc1C,cytotoxicity at 10 µM,2.16%
CC1(C)CN(Cc2nnc(-c3cccnc3)o2)CC[C@]1(C)O,cytotoxicity at 10 µM,-10.2%
CS(=O)(=O)c1cccc(C(=O)NCCCN2CCc3ccccc3C2)c1,cytotoxicity at 10 µM,-12.1%
CCOc1ccc(C2c3c(N)nc(SC)nc3N=C3COC(=O)C32)cc1 (configuration not stated),cytotoxicity at 10 µM,30%
O=C(NCc1cccnc1)NC1CCC2(CCC(=O)N2CC2CC2)CC1 (configuration not stated),cytotoxicity at 10 µM,-114%
Cn1cc(C2COC3(CCN(C(=O)Cc4ccccc4)CC3)C2)cn1 (configuration not stated),cytotoxicity at 10 µM,-108%
Cc1sc(CN)nc1-c1ccc(Cl)cc1,cytotoxicity at 10 µM,-3.07%
Cn1cc(CN2CCC3(CC2)NC(=O)CC3c2ccncc2)cn1 (configuration not stated),cytotoxicity at 10 µM,-2.1%
O=C(NCCn1ccnc1)N1CCN(Cc2ccsc2)CC1,cytotoxicity at 10 µM,-15.3%
Cc1cc(N2CCC(O)(CN(C)C)C2)c2cc3c(cc2n1)OCO3 (configuration not stated),cytotoxicity at 10 µM,45.4%
N#CCCCS(=O)(=O)N1CCC(CSc2ccccc2)C1 (configuration not stated),cytotoxicity at 10 µM,1.7%
O=C(Nc1ccc(-c2csnn2)cc1)N1CCC(N2CCCC2)C1 (configuration not stated),cytotoxicity at 10 µM,-8.79%
O=C(COCCc1ccccc1)N1CCCC(n2cccn2)C1 (configuration not stated),cytotoxicity at 10 µM,-3.42%
O=C(c1ccccn1)N1CCN(c2ccc(-n3cccc3)nn2)CC1,cytotoxicity at 10 µM,-13.7%
O=C(C1CCOCC1)N1C[C@@H]2CC[C@H]1CN(Cc1ccncc1)C2,cytotoxicity at 10 µM,-11%
COCc1ccccc1C(=O)OCc1noc(C)n1,cytotoxicity at 10 µM,7.01%
Cc1ccc(-c2noc(CN3CCOC(CN(C)C)C3)n2)cc1F (configuration not stated),cytotoxicity at 10 µM,-5.48%
CCOC(=O)CN1CCC2(CC1)CC(NC(=O)c1ccccn1)CO2 (configuration not stated),cytotoxicity at 10 µM,2.17%
Cc1cn2c(n1)C(CNCc1cnn3ccccc13)CCC2 (configuration not stated),cytotoxicity at 10 µM,1.78%
CN1CCCC1c1cncc(C(=O)NCC2CC2)n1 (configuration not stated),cytotoxicity at 10 µM,-8.41%
CN(C)C(=O)c1cccc(NC(=O)CN2CCCCC2C2OCCO2)c1 (configuration not stated),cytotoxicity at 10 µM,-6.95%
COc1cccc(OCCCc2cc(C#N)ccn2)c1,cytotoxicity at 10 µM,-9.72%
O=C(c1ccc2nncn2c1)N1CCCCC1Cn1cccn1 (configuration not stated),cytotoxicity at 10 µM,-3.11%
CCc1cn[nH]c1C1CCN(C(=O)c2cc(C#N)c(=O)[nH]c2C)CC1,cytotoxicity at 10 µM,2.39%
Nc1nc2c(c(NCc3ccncc3)n1)CCCC2,cytotoxicity at 10 µM,4.56%
Cn1cc(C2CC(=O)NC23CCN(Cc2cccc(F)c2)CC3)cn1 (configuration not stated),cytotoxicity at 10 µM,7.13%
O=C(c1ccccn1)N1C[C@H]2CC[C@@H](C1)N(C(=O)Cc1cccs1)C2,cytotoxicity at 10 µM,-1.13%
CCc1nsc(N2CCC3(CC2)OCCO3)n1,cytotoxicity at 10 µM,2.24%
CC(=O)NCCNC(=O)c1cc(C)ccc1SC1CCCC1,cytotoxicity at 10 µM,-41.5%
CCC(=O)N1CCC2(CC1)C(c1cccnc1)CC(=O)N2CCOC (configuration not stated),cytotoxicity at 10 µM,-94.1%
CCc1nc(C)c(-c2nccn2CC2CC(=O)N(CC)C2)[nH]1 (configuration not stated),cytotoxicity at 10 µM,0.361%
c1csc(-c2nc(CNC3CCc4ncnn4C3)cs2)c1 (configuration not stated),cytotoxicity at 10 µM,2.07%
CCOCC(=O)Nc1nccn1Cc1ccccc1Cl,cytotoxicity at 10 µM,-0.678%
CC(C)Cn1nc2ccc(S(=O)(=O)N3CCC(C)CC3)cn2c1=O,cytotoxicity at 10 µM,1.67%
CC1COCCN1Cc1nc(C(C)(C)C)no1 (configuration not stated),cytotoxicity at 10 µM,4.87%
COc1cccc2[nH]cc(CCNC(=O)N3CCCC3CO)c12 (configuration not stated),cytotoxicity at 10 µM,-10.1%
CCn1ncnc1CN1CCc2[nH]cnc2C1Cc1ccccc1 (configuration not stated),cytotoxicity at 10 µM,-4.94%
c1ccc(CN2CCCC(c3nccnc3-n3ccnc3)C2)cc1 (configuration not stated),cytotoxicity at 10 µM,-4.56%
CN(C)C(=O)c1coc(COc2ccccc2)n1,cytotoxicity at 10 µM,-7.3%
CC(=O)N(C)Cc1cccc(NC(=O)CCCc2nc(C(C)C)no2)c1,cytotoxicity at 10 µM,-2.07%
CC(C)C(=O)N1CCCC2(CC(C(=O)NCc3cccnc3)=NO2)C1 (configuration not stated),cytotoxicity at 10 µM,-2.77%
O=C(NCCCN1CCc2ccccc2C1)c1cccnc1O,cytotoxicity at 10 µM,-3.49%
O=C(NCc1cn2c(n1)CN(Cc1cccnc1)CC2)C1CCC1,cytotoxicity at 10 µM,6.76%
CCN(C)C(=O)c1ccc(N(C)Cc2cc(-c3cccnc3)no2)nc1,cytotoxicity at 10 µM,-7.21%
C1CC(CN2CCO[C@H]3[C@H](OCC4CC4)CC[C@@H]32)CCO1,cytotoxicity at 10 µM,-13.3%
CCCn1cnnc1-c1nc2c([nH]1)CC(c1ccc(Cl)cc1)CNC2=O (configuration not stated),cytotoxicity at 10 µM,-31.1%
Cc1cscc1C(=O)NC1CC(=O)N(C(C)C)C1=O (configuration not stated),cytotoxicity at 10 µM,-6.51%
Cc1cc(C(=O)NCc2ccc(N3CCN(C)CC3)nc2)c(C)s1,cytotoxicity at 10 µM,-8.74%
Cn1ccc(CN2CCC(NC(=O)NC3CCCCC3)CC2)cc1=O,cytotoxicity at 10 µM,-6.26%
Cc1nnc2n1CCN(Cc1c(Cl)ccc3cccnc13)C2,cytotoxicity at 10 µM,8.25%
O=S(=O)(C1CC1)N1CCC2(CC1)CN(Cc1ccccn1)CCO2,cytotoxicity at 10 µM,-0.358%
CCC(C)n1cnc(S(=O)(=O)N(C)c2cccnc2N(C)C)c1 (configuration not stated),cytotoxicity at 10 µM,-3.08%
CC(C)CN(Cc1ccc(O)c(C(=O)O)c1)Cc1cnn(C)c1,cytotoxicity at 10 µM,-3.86%
O=C(NCc1nnc2n1CCCCC2)N1CCc2ccccc2C1,cytotoxicity at 10 µM,4.66%
Cc1nccc(N(C)Cc2ncc(-c3ccccc3C(=O)O)s2)n1,cytotoxicity at 10 µM,1.31%
CCn1nc(C)c2nnn(CC(=O)Nc3ccc(C)c(C)c3)c(=O)c21,cytotoxicity at 10 µM,5.75%
O=C(O)c1nnn(-c2ccccc2F)c1-c1ccncc1,cytotoxicity at 10 µM,10.2%
CCc1c(C)nc2n(c1=O)CC(C(=O)Nc1nc3c(s1)CCCC3)CS2 (configuration not stated),cytotoxicity at 10 µM,2.17%
CN(C)CCN(Cc1ccccc1)C(=O)CN1CCCNC1=O,cytotoxicity at 10 µM,1.42%
CCc1nc(C2CCCN(C(=O)c3ccc(O)nc3)C2)no1 (configuration not stated),cytotoxicity at 10 µM,-11.7%
CC(C)Nc1ncnc2c1CCN(Cc1nccn1C)CC2,cytotoxicity at 10 µM,0.507%
COc1ccc(Nc2ccc(C#N)cn2)cc1N1CCCC1=O,cytotoxicity at 10 µM,10.1%
COc1ccccc1OC1CCN(C(=O)CCCn2ccnc2)CC1,cytotoxicity at 10 µM,-183%
CCN(Cc1ccc2c(c1)OCCO2)C(=O)NCc1csc(C)n1,cytotoxicity at 10 µM,-5.16%
O=S1(=O)NC(c2ccnc(N3CCOCC3)n2)=Nc2ccccc21,cytotoxicity at 10 µM,10.8%
CN(Cc1cc(C(C)(C)C)n[nH]1)C(=O)CCC(=O)NC1CCCC1,cytotoxicity at 10 µM,-2.12%
CCC[C@@H]1CN(Cc2cc(C#N)n(C)c2C)C[C@H]1NS(C)(=O)=O,cytotoxicity at 10 µM,-132%
